In ChEMBL document CHEMBL4004861, “Novel 2,3-disubstituted quinazoline-4(3H)-one molecules derived from amino acid linked sulphonamide as a potent malarial antifolates for DHFR inhibition” (Eur J Med Chem, 2017):
≈ marks a conversion by molar mass, not a printed value.

Experiments:
Plasmodium falciparum [1] = test: Antimalarial activity against Plasmodium falciparum; type: functional
Method in brief: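 Drug stocks diluted in complete medium (RPMI 1640 plus 10% human serum) over seven dilutions, 0.0001 up to 100 mg/mL as printed. Reference antimalarials run as positive controls in every experiment. Percent inhibition at each concentration was calculated against untreated control to give IC50.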

Plasmodium falciparum [2] = test: Antimalarial activity against Plasmodium falciparum assessed as reduction in parasitic LDH activity by Malstat reagent based spectrophotometric method; type: functional
Method in brief: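 Parasite lactate dehydrogenase (Malstat) read spectrophotometrically at 650 nm. Compounds were in RPMI 1640 with 10% human serum, seven dilutions.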

Plasmodium falciparum [3] = test: Antimalarial activity against Plasmodium falciparum infected in RBC after 5 days by MTT assay; type: functional
Method in brief: (§1)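 MTT reduction, run in parallel on infected and on normal uninfected RBC cultures and read at 565 and 690 nm. Compounds were in RPMI 1640 with 10% human serum, seven dilutions. Drug-free, parasite-free RBC cultures were set as maximum activity, with untreated, uninfected and cell-free controls. EC50 (parasite) and CC50 (RBC) were derived, and SI = CC50/EC50.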

[4] = Selectivity index, ratio of CC50 for RBC (unknown origin) to EC50 for Plasmodium falciparum infected in RBC; method in brief: as §1
Dihydrofolate reductase = molecular target: T1, Dihydrofolate reductase (Bos taurus, UniProt P00376); test: Inhibition of bovine liver DHFR using FH2 as substrate preincubated for 2 mins followed by substrate addition in presence of NADPH
T1 sequence (P00376 whole entry): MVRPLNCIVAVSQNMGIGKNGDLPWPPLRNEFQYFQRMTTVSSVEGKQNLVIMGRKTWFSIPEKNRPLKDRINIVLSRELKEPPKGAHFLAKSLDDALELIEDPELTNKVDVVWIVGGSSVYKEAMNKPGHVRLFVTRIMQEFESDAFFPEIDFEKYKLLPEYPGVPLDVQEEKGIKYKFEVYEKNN

Vero = test: Cytotoxicity against African green monkey Vero cells assessed as reduction in cell viability up to 15 ug/ml after 72 hrs by MTT assay; type: cell-based; settings: chlorocebus sabaeus
Method in brief: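 Vero cells were exposed to compounds for 72 h at 37 °C, with MTT conversion to formazan read at 540 nm. Viability was calculated relative to cells treated with 0.1% DMSO medium. Triplicate treatments; IC50 derived. Cells were tested up to 15 µg/mL.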

[5] = Selectivity index, ratio of IC50 for African green monkey Vero cells to IC50 for bovine liver DHFR
Method in brief: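 Bovine liver DHFR (0.02 units) in 50 mM Tris-HCl pH 7.4 with 50 µM NADPH, compounds in DMSO at final 10⁻¹¹–10⁻⁵ M, total volume 2.0 ml. Mixture held 2 min at room temperature, then started with 25 µM FH2, and ΔA/min at 340 nm recorded. […] SI = Vero IC50 / DHFR IC50, triplicate averages.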

Compound `CC(C)CC(NS(=O)(=O)c1ccc(N)cc1)c1nc2ccccc2c(=O)n1-c1ccc(Br)cc1` (stereo not drawn) has an IC50 (Plasmodium falciparum [1]) of 0.068 µg/mL (≈ 0.126 µM), an IC50 (Plasmodium falciparum [2]) of 37240 ppm and an EC50 (Plasmodium falciparum [3]) of 1909 ppm. The Ratio CC50/EC50 [4] was 15.3, the IC50 (Dihydrofolate reductase) was 161 nM and the Activity (Vero) was “Non-Toxic”. For the same compound, the “Ratio IC50” value [5] was 172.14.

In the case of `CC(C)CC(NS(=O)(=O)c1ccc(N)cc1)c1nc2ccccc2c(=O)n1-c1cccc(Cl)c1` (stereo not drawn), the IC50 (Plasmodium falciparum [1]) is reported as 0.068 µg/mL (≈ 0.137 µM), the IC50 (Plasmodium falciparum [2]) is reported as 524.8 ppm and the EC50 (Plasmodium falciparum [3]) is reported as 368.97 ppm. The Ratio CC50/EC50 [4] was 50.6, the IC50 (Dihydrofolate reductase) was 72.4 nM and the Activity (Vero) was “Non-Toxic”. The “Ratio IC50” value [5] was 416.66.

`CC(C)CC(NS(=O)(=O)c1ccc(N)cc1)c1nc2ccccc2c(=O)n1-c1ccc([N+](=O)[O-])cc1` (stereo not drawn) showed an IC50 (Plasmodium falciparum [1]) of 0.84 µg/mL (≈ 1.65 µM).

`CC(C)CC(NS(=O)(=O)c1ccc(N)cc1)c1nc2ccccc2c(=O)n1-c1ccccc1Br` (stereo not drawn) gave an IC50 (Plasmodium falciparum [1]) of 0.068 µg/mL (≈ 0.126 µM), an IC50 (Plasmodium falciparum [2]) of 3380 ppm and an EC50 (Plasmodium falciparum [3]) of 2831 ppm. For the same compound, the Ratio CC50/EC50 [4] was 20.6, the IC50 (Dihydrofolate reductase) was 168 nM and the Activity (Vero) was “Non-Toxic”. For the same compound, the “Ratio IC50” value [5] was 164.83.

With `COc1ccc(-n2c(C(CC(C)C)NS(=O)(=O)c3ccc(N)cc3)nc3ccccc3c2=O)cc1` (stereo not drawn) the IC50 (Plasmodium falciparum [1]) was 0.068 µg/mL (≈ 0.138 µM), the IC50 (Plasmodium falciparum [2]) was 8317 ppm and the EC50 (Plasmodium falciparum [3]) was 1009 ppm. The Ratio CC50/EC50 [4] was 19500, the IC50 (Dihydrofolate reductase) was 97.4 nM and the Activity (Vero) was “Non-Toxic”. The “Ratio IC50” value [5] was 312.5.

`CC(C)CC(NS(=O)(=O)c1ccc(N)cc1)c1nc2ccccc2c(=O)n1-c1ccccc1[N+](=O)[O-]` (stereo not drawn) showed an IC50 (Plasmodium falciparum [1]) of 0.92 µg/mL (≈ 1.81 µM).

With `COc1cc(Cc2cnc(N)nc2N)cc(OC)c1OC` [TRIMETHOPRIM] the IC50 (Plasmodium falciparum [1]) was 0.38 µg/mL (≈ 1.31 µM).

With `Cc1cccc(-n2c(C(CC(C)C)NS(=O)(=O)c3ccc(N)cc3)nc3ccccc3c2=O)c1` (stereo not drawn) the IC50 (Plasmodium falciparum [1]) was 1.28 µg/mL (≈ 2.69 µM).

`CCc1nc(N)nc(N)c1-c1ccc(Cl)cc1` [PYRIMETHAMINE] showed an IC50 (Plasmodium falciparum [1]) of 0.25 µg/mL (≈ 1.01 µM).

Work on `COc1cccc(-n2c(C(CC(C)C)NS(=O)(=O)c3ccc(N)cc3)nc3ccccc3c2=O)c1` (stereo not drawn) yielded an IC50 (Plasmodium falciparum [1]) of 0.78 µg/mL (≈ 1.58 µM).

`CC(C)CC(NS(=O)(=O)c1ccc(N)cc1)c1nc2ccccc2c(=O)n1-c1cccc(Br)c1` (stereo not drawn) showed an IC50 (Plasmodium falciparum [1]) of 0.78 µg/mL (≈ 1.44 µM).

Work on `Cc1ccc(-n2c(C(CC(C)C)NS(=O)(=O)c3ccc(N)cc3)nc3ccccc3c2=O)cc1` (stereo not drawn) yielded an IC50 (Plasmodium falciparum [1]) of 0.67 µg/mL (≈ 1.41 µM).

`CCN(CC)CCCC(C)Nc1ccnc2cc(Cl)ccc12` (stereo not drawn) [CHLOROQUINE] showed an EC50 (Plasmodium falciparum [3]) of 28.97 ppm and an IC50 (Dihydrofolate reductase) of 31.3 nM.

Work on `CC(C)CC(NS(=O)(=O)c1ccc(N)cc1)c1nc2ccccc2c(=O)n1-c1ccc(Cl)cc1` (stereo not drawn) yielded an IC50 (Plasmodium falciparum [1]) of 0.068 µg/mL (≈ 0.137 µM), an IC50 (Plasmodium falciparum [2]) of 96.38 ppm and an EC50 (Plasmodium falciparum [3]) of 115.61 ppm. The Ratio CC50/EC50 [4] was 87.7, the IC50 (Dihydrofolate reductase) was 56.3 nM and the Activity (Vero) was “Non-Toxic”. For the same compound, the “Ratio IC50” value [5] was 535.71.

With `COc1ccccc1-n1c(C(CC(C)C)NS(=O)(=O)c2ccc(N)cc2)nc2ccccc2c1=O` (stereo not drawn) the IC50 (Plasmodium falciparum [1]) was 0.72 µg/mL (≈ 1.46 µM).

With `CC(C)CC(NS(=O)(=O)c1ccc(N)cc1)c1nc2ccccc2c(=O)n1-c1cccc([N+](=O)[O-])c1` (stereo not drawn) the IC50 (Plasmodium falciparum [1]) was 0.78 µg/mL (≈ 1.54 µM).

Work on `CC(C)CC(NS(=O)(=O)c1ccc(N)cc1)c1nc2ccccc2c(=O)n1-c1ccccc1Cl` (stereo not drawn) yielded an IC50 (Plasmodium falciparum [1]) of 0.136 µg/mL (≈ 0.274 µM).

`CC(C)CC(NS(=O)(=O)c1ccc(N)cc1)c1nc2ccccc2c(=O)n1-c1ccc(F)cc1` (stereo not drawn) gave an IC50 (Plasmodium falciparum [1]) of 1.12 µg/mL (≈ 2.33 µM).

With `Cc1ccccc1-n1c(C(CC(C)C)NS(=O)(=O)c2ccc(N)cc2)nc2ccccc2c1=O` (stereo not drawn) the IC50 (Plasmodium falciparum [1]) was 0.72 µg/mL (≈ 1.51 µM).

In the case of `CC(C)CC(NS(=O)(=O)c1ccc(N)cc1)c1nc2ccccc2c(=O)n1-c1ccccc1` (stereo not drawn), the IC50 (Plasmodium falciparum [1]) is reported as 0.68 µg/mL (≈ 1.47 µM).

With `CC(C)CC(NS(=O)(=O)c1ccc(N)cc1)c1nc2ccccc2c(=O)n1Nc1ccccc1` (stereo not drawn) the IC50 (Plasmodium falciparum [1]) was 1.05 µg/mL (≈ 2.2 µM).

Work on `CC(C)CC(NS(=O)(=O)c1ccc(N)cc1)c1nc2ccccc2c(=O)n1-c1ccccc1F` (stereo not drawn) yielded an IC50 (Plasmodium falciparum [1]) of 1.01 µg/mL (≈ 2.11 µM).
